Source: ChEMBL document CHEMBL1123615, “1,3-Dialkyl-4-(iminoarylmethyl)-1H-pyrazol-5-ols. A series of novel potential antipsychotic agents” (J Med Chem, 1987)

How the values were obtained:
D(2) dopamine receptor = D(2) dopamine receptor (Rattus norvegicus, UniProt P61169); test: In vitro binding affinity against Dopamine receptor D2 by displacement of [3H]haloperidol from rat striatal membranes.; assay type: cell membranes, Membrane
Mus musculus [1] = test: Inhibition of locomotor activity (LMA) and motor coordination in mice by intraperitoneal administration.; assay type: functional; conditions: ip
Procedure, shortened: (§1)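 Mice scored for inhibition of spontaneous locomotor activity and for ataxia (impaired motor coordination). Nine mice per dose; ED50 derived from at least three doses.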

Mus musculus [2] = test: Inhibition of ataxia in mice by intraperitoneal administration.; assay type: functional; conditions: ip; procedure, shortened: as §1
Rattus norvegicus [3] = test: Inhibition of sidman avoidance in rats, activity expressed as ED50 mg/kg per orally.; assay type: functional; conditions: po
Procedure, shortened: (§2)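 Sidman avoidance in rats or squirrel monkeys with oral dosing; ED50 given in mg/kg.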

[4] = target: alpha-1 adrenergic receptor (Rattus norvegicus); test: Affinity for displacement of [3H]WB-4101 labeled alpha-1 adrenergic receptor
D(1A) dopamine receptor = D(1A) dopamine receptor (Rattus norvegicus, UniProt P18901); test: Affinity for displacement of [3H]SCH-23390 labeled Dopamine receptor D1
Procedure, shortened: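 [3H]SCH23390 binding (D1 label), run by a method from earlier work. IC50 obtained by non-linear regression over four or five concentrations. Reference standard SCH23390 included.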

Rattus norvegicus [5] = test: Inhibition of self-stimulation in rats, activity expressed as ED50 mg/kg per orally.; assay type: functional; conditions: po
Procedure, shortened: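 Oral dosing in rats; suppression of high baseline self-stimulation measured; ED50 given in mg/kg.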

[6] = Extrapyramidal syndrome(EPS) signs in cebus monkeys, activity expressed as MED mg/kg per orally.; assay type: functional; conditions: po; read-out: MED
Procedure, shortened: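 Cebus monkeys previously sensitized to haloperidol, observed for dystonic signs after oral dosing. Minimal effective dose determined in at least three animals.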

[7] = target: alpha-2 adrenergic receptor (Rattus norvegicus); test: Affinity for displacement of [3H]clonidine labeled alpha-2 adrenergic receptor
[8] = Inhibition of sidman avoidance in squirrel monkeys, activity expressed as ED50 mg/kg per orally.; assay type: functional; conditions: po; procedure, shortened: as §2
Rattus norvegicus [9] = test: Effect on serum prolactin level, activity expressed as percent control at 23.7 and 27.0 mg/kg per orally.; assay type: functional
Procedure, shortened: (§3)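 Rats dosed orally and killed 1 h after administration; serum prolactin measured. Values are means from groups of five animals, expressed as % of vehicle control.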

Rattus norvegicus [10] = test: Effect on serum prolactin level, activity expressed as percent control at 23.7 mg/kg per orally.; assay type: functional; conditions: in the assay text read “27.0 mg/kg” for “23.7 mg/kg”; procedure, shortened: as §3
Rattus norvegicus [11] = test: Effect on serum prolactin level, activity expressed as percent control at 27.0 mg/kg per orally.; assay type: functional; procedure, shortened: as §3

D(2) dopamine receptor, sequence (P61169 whole entry): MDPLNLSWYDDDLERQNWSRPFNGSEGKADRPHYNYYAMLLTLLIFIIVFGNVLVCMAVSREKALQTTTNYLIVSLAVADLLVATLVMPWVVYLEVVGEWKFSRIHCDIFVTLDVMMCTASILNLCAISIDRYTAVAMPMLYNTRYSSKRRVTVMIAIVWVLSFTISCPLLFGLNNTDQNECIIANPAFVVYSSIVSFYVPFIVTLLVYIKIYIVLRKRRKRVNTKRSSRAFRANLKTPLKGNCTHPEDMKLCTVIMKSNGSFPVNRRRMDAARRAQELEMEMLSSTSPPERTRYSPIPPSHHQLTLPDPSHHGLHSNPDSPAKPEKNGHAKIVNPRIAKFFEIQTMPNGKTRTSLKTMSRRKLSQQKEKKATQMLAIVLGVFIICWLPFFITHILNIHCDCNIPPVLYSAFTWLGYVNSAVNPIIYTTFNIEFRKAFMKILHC
D(1A) dopamine receptor, sequence (P18901 whole entry): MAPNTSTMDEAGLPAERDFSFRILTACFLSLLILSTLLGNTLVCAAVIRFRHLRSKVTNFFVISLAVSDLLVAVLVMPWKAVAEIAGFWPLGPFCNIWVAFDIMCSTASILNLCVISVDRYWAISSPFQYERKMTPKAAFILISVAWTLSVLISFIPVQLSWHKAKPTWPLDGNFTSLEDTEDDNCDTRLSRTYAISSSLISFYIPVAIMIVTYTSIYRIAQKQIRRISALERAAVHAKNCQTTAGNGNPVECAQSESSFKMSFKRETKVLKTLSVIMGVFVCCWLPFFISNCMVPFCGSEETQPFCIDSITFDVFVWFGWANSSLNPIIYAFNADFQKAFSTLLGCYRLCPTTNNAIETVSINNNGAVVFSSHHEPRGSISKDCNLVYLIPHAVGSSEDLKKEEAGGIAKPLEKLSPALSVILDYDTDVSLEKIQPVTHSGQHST

Structure (SMILES) | IC50 (D(2) dopamine receptor) [µM] | ED50 (Mus musculus [1]) [mg/kg] | ED50 (Mus musculus [2]) [mg/kg] | also measured
CCn1[nH]c(C)c(C(=N)c2ccccc2)c1=O | > 10 | 11.8 | 21.5 | –
Cc1[nH]n(C)c(=O)c1C(=N)c1ccc(Cl)cc1 | – | 18.9 | > 56 | –
Cc1[nH]n(C)c(=O)c1C(=N)c1cccc(F)c1 | > 10 | 35.6 | 63.6 | –
Cc1[nH]n(C)c(=O)c1C(=N)c1ccc(N)cc1 | – | > 100 | > 100 | –
C/N=C(/c1cccc(Cl)c1)c1c(C)[nH]n(C)c1=O | – | 50.5 | 73.1 | –
CC(=O)/N=C(\c1cccc(Cl)c1)c1c(C)[nH]n(C)c1=O | > 1 | 25.1 | > 100 | –
Cc1[nH]n(C)c(=O)c1C(=N)c1ccc([N+](=O)[O-])cc1 | – | > 90 | > 90 | –
Cc1[nH]n(C(C)C)c(=O)c1C(=N)c1cccc(Cl)c1 | > 10 | 25 | > 30 | –
Cc1[nH]n(C)c(=O)c1C(=N)c1cc(Cl)cc(Cl)c1 | – | 34.9 | > 100 | –
CCCCn1[nH]c(C)c(C(=N)c2cccc(Cl)c2)c1=O | – | 88.3 | 62.5 | –
CCCn1[nH]c(C)c(C(=N)c2cccc(Cl)c2)c1=O | > 10 | 21.5 | > 30 | –
CCCn1[nH]c(C)c(C(=N)c2ccccc2)c1=O | – | 11.6 | 25.2 | –
Cn1[nH]cc(C(=N)c2cccc(Cl)c2)c1=O | – | 47.8 | > 100 | –
Cc1cccc(C(=N)c2c(C)[nH]n(C)c2=O)c1 | – | 33.1 | 79.3 | –
Cc1[nH]n(C)c(=O)c1C(=N)c1ccco1 | – | 33.6 | > 100 | –
Cc1[nH]n(C)c(=O)c1/C(=N/C(=O)C(Cl)Cl)c1cccc(Cl)c1 | > 1 | 35.5 | > 100 | –
Cc1[nH]n(C)c(=O)c1C(=N)c1cccs1 | – | 40.5 | > 90 | –
COc1ccccc1C(=N)c1c(C)[nH]n(C)c1=O | – | 46.6 | 87.9 | –
Cc1[nH]n(C)c(=O)c1C(=N)c1ccc2ccccc2c1 | – | 65.6 | > 100 | –

Structure (SMILES) | IC50 (D(2) dopamine receptor) [µM] | ED50 (Mus musculus [1]) [mg/kg] | ED50 (Mus musculus [2]) [mg/kg] | also measured
Cc1[nH]n(C)c(=O)c1C(=N)c1cccc(Cl)c1 | > 10 | 15.2 | > 100 | ED50 (Rattus norvegicus [3]): 17 mg/kg; IC50 [4]: > 10 µM; IC50 (D(1A) dopamine receptor): > 10 µM; ED50 (Rattus norvegicus [5]): 23.7 mg/kg; minimal effective dose [6]: > 100 mg/kg; IC50 [7]: > 10 µM; ED50 [8]: 16.3 mg/kg; Control (Rattus norvegicus [9]): -25%
Cc1[nH]n(C)c(=O)c1C(=N)c1cccc(Br)c1 | > 10 | 20.5 | > 30 | –
Cc1ccc(C(=N)c2c(C)[nH]n(C)c2=O)cc1 | – | > 100 | > 100 | –
COc1ccc(C(=N)c2c(C)[nH]n(C)c2=O)cc1 | – | > 100 | > 100 | –
Cc1[nH]n(C)c(=O)c1C(=N)c1ccc(C(F)(F)F)cc1 | > 10 | 31.4 | > 30 | –
Cc1[nH]n(C)c(=O)c1C(=N)c1cccc([N+](=O)[O-])c1 | – | 38.8 | > 100 | –
Cc1[nH]n(C)c(=O)c1C(=N)c1cccc(C(F)(F)F)c1 | – | > 30 | > 30 | –
Cc1[nH]n(C)c(=O)c1C(=N)c1ccccc1 | > 10 | 13.9 | 30.2 | –
Cn1[nH]cc(C(=N)c2ccccc2)c1=O | – | 49.1 | > 100 | –
CCc1[nH]n(C)c(=O)c1C(=N)c1cccc(Cl)c1 | – | 60.6 | 47.6 | –
Cc1[nH]n(C)c(=O)c1C(=N)c1ccccc1Cl | – | 31.1 | 50.8 | –
CCn1[nH]c(C)c(C(=N)c2cccc(Cl)c2)c1=O | > 10 | 16 | 45.3 | –
Cc1[nH]n(C)c(=O)c1C(=N)c1ccc(F)cc1 | > 10 | 15 | > 30 | –
Cc1[nH]n(C)c(=O)c1C(=N)c1ccc(Cl)c(Cl)c1 | – | 26.4 | > 30 | –
CCCCn1[nH]c(C)c(C(=N)c2ccccc2)c1=O | – | 48.7 | > 100 | –
Cc1[nH]n(C)c(=O)c1/C(=N/C(=O)C(F)(F)F)c1cccc(Cl)c1 | > 10 | 17.9 | > 100 | –
CN1CCN(C2=Nc3cc(Cl)ccc3Nc3ccccc32)CC1 [CLOZAPINE] | – | – | 10 | –
CSc1ccc2c(c1)N(CCC1CCCCN1C)c1ccccc1S2 (stereo not given) [THIORIDAZINE] | – | 2.9 | > 100 | ED50 (Rattus norvegicus [3]): 14.4 mg/kg; ED50 (Rattus norvegicus [5]): 28.3 mg/kg; minimal effective dose [6]: 2.5 mg/kg; Control (Rattus norvegicus [10]): 918%; Control (Rattus norvegicus [11]): 918%; ED50 [8]: 4 mg/kg
